Test results from ChEMBL document CHEMBL1135742, “Modification of the structure of a metallopeptide: synthesis and biological evaluation of (111)In-labeled DOTA-conjugated rhenium-cyclized alpha-MSH analogues” (J Med Chem, 2002).

How the values were obtained:
Type in all cases: functional, organism-based
[1] = organism: Mus musculus; assay: Uptake Ratio of Tumor/blood (each in % ID/g) in B16/F1 Murine Melanoma-Bearing C57 Mice at 24 h
Procedure, shortened: (§1)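 C57 BL/6 female mice (7–8 weeks) carried B16/F1 tumours from 1×10^6 cells given s.c. in the right flank; tumours were ~500 mg at 9–10 days. Each mouse received […] of HPLC-purified, neutralized 111In-DOTA peptide via the tail vein. Mice were killed at 0.5, 2, 4 or 24 h pi. Tissues were weighed and γ-counted, expressed as % ID/g; ratios were tumor/tissue % ID/g.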

[2] = organism: Mus musculus; assay: Radioactivity uptake in the heart was expressed as a percentage of the injected radioactive dose per gram of tissue (% ID/g) in B16/F1 Murine Melanoma-Bearing C57 Mice at 0.5 h; procedure, shortened: as §1
[3] = organism: Mus musculus; assay: Uptake Ratio of Tumor/blood (each in % ID/g) in B16/F1 Murine Melanoma-Bearing C57 Mice at 4 h; procedure, shortened: as §1
[4] = organism: Mus musculus; assay: Uptake Ratio of Tumor/lungs (each in % ID/g) in B16/F1 Murine Melanoma-Bearing C57 Mice at 2 h
Procedure, shortened: (§2)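 Female C57 BL/6 mice, 7–8 weeks old, carried subcutaneous right-flank B16/F1 tumors from 1×10^6 cells and were used 9–10 days later at ~500 mg tumor weight. Each received […] of HPLC-purified, pH-neutralized ¹¹¹In-DOTA peptide by tail vein. Tumor and organs were excised at the stated time, weighed and γ-counted. Each tissue was taken as % ID/g, and tumor/normal-tissue ratios were formed from these values.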

[5] = organism: Mus musculus; assay: Uptake Ratio of Tumor/liver (each in % ID/g) in B16/F1 Murine Melanoma-Bearing C57 Mice at 24 h; procedure, shortened: as §1
[6] = organism: Mus musculus; assay: Uptake Ratio of Tumor/kidneys (each in % ID/g) in B16/F1 Murine Melanoma-Bearing C57 Mice at 0.5 h; conditions: Kidney; procedure, shortened: as §1
[7] = organism: Mus musculus; assay: Radioactivity uptake in the muscle was expressed as a percentage of the injected radioactive dose per gram of tissue (% ID/g) in B16/F1 Murine Melanoma-Bearing C57 Mice at 24 h; procedure, shortened: as §1
[8] = organism: Mus musculus; assay: Radioactivity uptake in the muscle was expressed as a percentage of the injected radioactive dose per gram of tissue (% ID/g) in B16/F1 Murine Melanoma-Bearing C57 Mice at 2 h; procedure, shortened: as §1
[9] = organism: Mus musculus; assay: Uptake Ratio of Tumor/liver (each in % ID/g) in B16/F1 Murine Melanoma-Bearing C57 Mice at 4 h; procedure, shortened: as §1
[10] = organism: Mus musculus; assay: Radioactivity uptake in the heart was expressed as a percentage of the injected radioactive dose per gram of tissue (% ID/g) in B16/F1 Murine Melanoma-Bearing C57 Mice at 2 h; procedure, shortened: as §1
[11] = organism: Mus musculus; assay: Radioactivity uptake in the liver was expressed as a percentage of the injected radioactive dose per gram of tissue (% ID/g) in B16/F1 Murine Melanoma-Bearing C57 Mice at 24 h; procedure, shortened: as §1
[12] = organism: Mus musculus; assay: Radioactivity uptake in the pancreas was expressed as a percentage of the injected radioactive dose per gram of tissue (% ID/g) in B16/F1 Murine Melanoma-Bearing C57 Mice at 2 h; procedure, shortened: as §1
[13] = organism: Mus musculus; assay: Uptake Ratio of Tumor/muscle (each in % ID/g) in B16/F1 Murine Melanoma-Bearing C57 Mice at 2 h; conditions: Muscle tissue; procedure, shortened: as §2
[14] = organism: Mus musculus; assay: Uptake Ratio of Tumor/kidneys (each in % ID/g) in B16/F1 Murine Melanoma-Bearing C57 Mice at 24 h; conditions: Kidney; procedure, shortened: as §1
[15] = organism: Mus musculus; assay: Uptake Ratio of Tumor/muscle (each in % ID/g) in B16/F1 Murine Melanoma-Bearing C57 Mice at 0.5 h; conditions: Muscle tissue; procedure, shortened: as §2
[16] = organism: Mus musculus; assay: Radioactivity uptake in the lungs was expressed as a percentage of the injected radioactive dose per gram of tissue (% ID/g) in B16/F1 Murine Melanoma-Bearing C57 Mice at 4 h; conditions: Lung; procedure, shortened: as §1
[17] = organism: Mus musculus; assay: Radioactivity uptake in the tumor was expressed as a percentage of the injected radioactive dose per gram of tissue (% ID/g) in B16/F1 Murine Melanoma-Bearing C57 Mice at 0.5 h; procedure, shortened: as §1
[18] = organism: Mus musculus; assay: Uptake Ratio of Tumor/blood (each in % ID/g) in B16/F1 Murine Melanoma-Bearing C57 Mice at 2 h; procedure, shortened: as §1
[19] = organism: Mus musculus; assay: Radioactivity uptake in the tumor was expressed as a percentage of the injected radioactive dose per gram of tissue (% ID/g) in B16/F1 Murine Melanoma-Bearing C57 Mice at 4 h; procedure, shortened: as §1
[20] = organism: Mus musculus; assay: Uptake Ratio of Tumor/liver (each in % ID/g) in B16/F1 Murine Melanoma-Bearing C57 Mice at 2 h; procedure, shortened: as §1
[21] = organism: Mus musculus; assay: Radioactivity uptake in the tumor was expressed as a percentage of the injected radioactive dose per gram of tissue (% ID/g) in B16/F1 Murine Melanoma-Bearing C57 Mice at 2 h; procedure, shortened: as §1
[22] = organism: Mus musculus; assay: Uptake Ratio of Tumor/muscle (each in % ID/g) in B16/F1 Murine Melanoma-Bearing C57 Mice at 4 h; conditions: Muscle tissue; procedure, shortened: as §2
[23] = organism: Mus musculus; assay: Radioactivity uptake in the heart was expressed as a percentage of the injected radioactive dose per gram of tissue (% ID/g) in B16/F1 Murine Melanoma-Bearing C57 Mice at 24 h; procedure, shortened: as §1
[24] = organism: Mus musculus; assay: Radioactivity uptake in the liver was expressed as a percentage of the injected radioactive dose per gram of tissue (% ID/g) in B16/F1 Murine Melanoma-Bearing C57 Mice at 2 h; procedure, shortened: as §1
[25] = organism: Mus musculus; assay: Uptake Ratio of Tumor/muscle (each in % ID/g) in B16/F1 Murine Melanoma-Bearing C57 Mice at 24 h; conditions: Muscle tissue; procedure, shortened: as §2
[26] = organism: Mus musculus; assay: Radioactivity uptake in the tumor was expressed as a percentage of the injected radioactive dose per gram of tissue (% ID/g) in B16/F1 Murine Melanoma-Bearing C57 Mice at 24 h; procedure, shortened: as §1
[27] = organism: Mus musculus; assay: Radioactivity uptake in the spleen was expressed as a percentage of the injected radioactive dose per gram of tissue (% ID/g) in B16/F1 Murine Melanoma-Bearing C57 Mice at 24 h; procedure, shortened: as §1
[28] = organism: Mus musculus; assay: Radioactivity uptake in the kidneys was expressed as a percentage of the injected radioactive dose per gram of tissue (% ID/g) in B16/F1 Murine Melanoma-Bearing C57 Mice at 2 h; conditions: Kidney; procedure, shortened: as §1
[29] = organism: Mus musculus; assay: Radioactivity uptake in the lungs was expressed as a percentage of the injected radioactive dose per gram of tissue (% ID/g) in B16/F1 Murine Melanoma-Bearing C57 Mice at 0.5 h; conditions: Lung; procedure, shortened: as §1
[30] = organism: Mus musculus; assay: Radioactivity uptake in the lungs was expressed as a percentage of the injected radioactive dose per gram of tissue (% ID/g) in B16/F1 Murine Melanoma-Bearing C57 Mice at 24 h; conditions: Lung; procedure, shortened: as §1
[31] = organism: Mus musculus; assay: Radioactivity uptake in the liver was expressed as a percentage of the injected radioactive dose per gram of tissue (% ID/g) in B16/F1 Murine Melanoma-Bearing C57 Mice at 0.5 h; procedure, shortened: as §1
[32] = organism: Mus musculus; assay: Radioactivity uptake in the kidneys was expressed as a percentage of the injected radioactive dose per gram of tissue (% ID/g) in B16/F1 Murine Melanoma-Bearing C57 Mice at 24 h; conditions: Kidney; procedure, shortened: as §1
[33] = organism: Mus musculus; assay: Radioactivity uptake in the liver was expressed as a percentage of the injected radioactive dose per gram of tissue (% ID/g) in B16/F1 Murine Melanoma-Bearing C57 Mice at 4 h; procedure, shortened: as §1

Substance	Uptake ratio [1]	ID/g [2] [%]	Uptake ratio [3]	Uptake ratio [4]	Uptake ratio [5]	Uptake ratio [6]	ID/g [7] [%]	ID/g [8] [%]	Uptake ratio [9]	ID/g [10] [%]	ID/g [11] [%]	ID/g [12] [%]	Uptake ratio [13]	Uptake ratio [14]	Uptake ratio [15]	ID/g [16] [%]	ID/g [17] [%]	Uptake ratio [18]	ID/g [19] [%]	Uptake ratio [20]	other results
DOTA-ReCCEHdFRWCKPV-OH	22.4	0.68	200	52.8	18.5	0.95	0.14	0.054	69.1	0.058	0.17	0.03	174	0.43	27.9	0.1	10.4	143	9.27	63	ID/g [21]: 9.19%; Uptake ratio [22]: 277; ID/g [23]: 0.15%; ID/g [24]: 0.15%; Uptake ratio [25]: 26.8; ID/g [26]: 3.14%; ID/g [27]: 0.22%; ID/g [28]: 8.8%; ID/g [29]: 1.21%; ID/g [30]: 0.11%; ID/g [31]: 0.45%; ID/g [32]: 7.35%; ID/g [33]: 0.14%
DOTA-ReCCEHdFRWCKPVD-OH	65.5	0.44	199	56.6	12.9	0.78	0.082	0.13	46.8	0.07	0.19	0.029	102	0.4	38.2	0.097	8.96	224	7.32	51.3	ID/g [21]: 8.29%; Uptake ratio [22]: 156; ID/g [23]: 0.017%; ID/g [24]: 0.16%; Uptake ratio [25]: 27.3; ID/g [26]: 2.48%; ID/g [27]: 0.043%; ID/g [28]: 8.07%; ID/g [29]: 1.16%; ID/g [30]: 0.035%; ID/g [31]: 0.43%; ID/g [32]: 6.28%; ID/g [33]: 0.16%
DOTA-ReCCEHdFRWCRPV-NH2	95	0.76	254	65.4	25.6	1.8	0.14	0.03	60.2	0.07	0.32	0.08	2100	1.5	47.4	0.13	16.6	93.7	17.4	45.7	ID/g [21]: 17.3%; Uptake ratio [22]: 193; ID/g [23]: 0.36%; ID/g [24]: 0.38%; Uptake ratio [25]: 42.2; ID/g [26]: 8.19%; ID/g [27]: 0.32%; ID/g [28]: 8.72%; ID/g [29]: 1.66%; ID/g [30]: 0.24%; ID/g [31]: 0.66%; ID/g [32]: 5.64%; ID/g [33]: 0.3%
